# Laboratory results reported in ChEMBL document CHEMBL1148788 (J Med Chem, 2007).
# Several values for one entry are separate records, joined by “and”; a condition that tells them apart may be missing. Identical values can stand only once. Activity calls are given as the source filed them. The calls are words filed in the database; no cut-off is given here.
# Columns and labels:
# [1] = Displacement of [3H]methyllycaconitine from chimeric alpha7nAChR R79A mutant/5HT3A receptor R79A mutant in tsA201 cells; type: cell-based, Homo sapiens
# Method in brief: (§1)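 tsA-201 cells transiently transfected with 4 µg WT or mutant α7/5-HT3A chimera and assayed 2 days later. Membranes washed twice at 50000g in 50 mM Tris-HCl pH 7.2. Incubated with 0.5 nM [3H]MLA and compound for 2.5 h at room temperature with shaking; nonspecific binding with 5 mM (S)-nicotine. PEI-soaked GF/C filtration, scintillation counting. Ki derived; duplicate, 3–7 experiments.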
# [2] = Displacement of [3H]methyllycaconitine from chimeric alpha-7nAChR Y168A mutant/5HT3A receptor in tsA201 cells; type: cell-based, Homo sapiens; method in brief: as §1
# [3] = Antagonist activity at human alpha-7 nAChR Y188A mutant coexpressed with human Ric3 in tsA201 cells by FMP assay; type: functional, cell-based
# [4] = target: T1, Neuronal acetylcholine receptor; alpha3/beta4 (Rattus norvegicus, UniProt P04757+P12392); assay: Displacement of [3H]epibatidine from recombinant rat alpha-3-beta-4 nAChr in HEK293 cell line; type: cell-based
# [5] = target: T2, Glycine receptor subunit alpha-1 (Homo sapiens, UniProt P23415); assay: Antagonist activity at human glycine alpha-1 receptor in HEK293 cells by FMP assay; type: functional, cell-based
# T2 sequence (P23415 whole entry): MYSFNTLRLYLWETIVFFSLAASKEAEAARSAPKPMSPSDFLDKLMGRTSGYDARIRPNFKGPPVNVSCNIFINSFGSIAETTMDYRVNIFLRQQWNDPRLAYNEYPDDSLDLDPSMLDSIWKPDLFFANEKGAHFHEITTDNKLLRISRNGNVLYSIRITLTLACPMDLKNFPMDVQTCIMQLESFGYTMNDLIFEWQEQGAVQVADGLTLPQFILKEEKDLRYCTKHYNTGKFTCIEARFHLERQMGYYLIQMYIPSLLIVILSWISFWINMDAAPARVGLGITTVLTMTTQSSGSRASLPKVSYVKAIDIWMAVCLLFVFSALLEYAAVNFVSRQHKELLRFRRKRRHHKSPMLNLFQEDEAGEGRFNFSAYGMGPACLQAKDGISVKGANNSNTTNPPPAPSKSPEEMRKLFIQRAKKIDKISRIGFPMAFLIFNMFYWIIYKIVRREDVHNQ
# [6] = Displacement of [3H]methyllycaconitine from chimeric alpha7nAChR Y195A mutant/5HT3A receptor in tsA201 cells; type: cell-based, Homo sapiens; method in brief: as §1
# [7] = test system: tsA201; assay: Displacement of [3H]methyllycaconitine from chimeric alpha-7nAChR Y188A mutant/5-HT3A receptor in tsA201 cells; type: cell-based; details: Homo sapiens; method in brief: as §1
# [8] = test system: tsA201; assay: Displacement of [3H]methyllycaconitine from chimeric alpha-7nAChR W149Y mutant/5HT3A receptor W149Y mutant in tsA201 cells; type: cell-based; details: Homo sapiens; method in brief: as §1
# [9] = target: T3, Neuronal acetylcholine receptor subunit alpha-7 (Homo sapiens, UniProt P36544); assay: Displacement of [3H]methyllycaconitine from human alpha-7 in tsA201 cells coexpressed with 5HT3A receptor; type: cell-based
# Target sequence in this assay (P36544 whole entry): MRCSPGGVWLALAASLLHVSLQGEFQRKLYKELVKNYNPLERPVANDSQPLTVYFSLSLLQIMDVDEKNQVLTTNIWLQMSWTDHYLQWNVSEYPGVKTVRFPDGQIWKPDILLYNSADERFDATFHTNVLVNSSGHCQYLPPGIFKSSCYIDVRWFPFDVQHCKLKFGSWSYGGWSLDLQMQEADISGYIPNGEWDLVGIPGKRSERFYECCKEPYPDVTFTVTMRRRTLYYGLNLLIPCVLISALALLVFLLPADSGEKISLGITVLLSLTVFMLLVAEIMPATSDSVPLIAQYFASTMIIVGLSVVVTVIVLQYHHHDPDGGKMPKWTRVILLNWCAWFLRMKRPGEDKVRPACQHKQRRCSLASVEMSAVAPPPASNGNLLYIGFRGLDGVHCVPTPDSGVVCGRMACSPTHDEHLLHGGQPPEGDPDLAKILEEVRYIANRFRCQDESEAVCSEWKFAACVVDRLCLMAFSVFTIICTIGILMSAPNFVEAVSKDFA
# [10] = target: T1, Neuronal acetylcholine receptor; alpha3/beta4; assay: Antagonist activity at rat alpha3beta4 nAChR expressed in HEK293 cells by FMP assay; type: functional, cell-based, Homo sapiens; details: read-out: IC50
# [11] = target: T3, Neuronal acetylcholine receptor subunit alpha-7; assay: Antagonist activity at human alpha-7 nAChR in tsA201 cells coexpressed with Ric3 by FMP assay; type: functional, cell-based
# Target sequence in this assay (P36544 whole entry): as above
# [12] = cells; type: functional, cell-based; details: Homo sapiens, HEK293
# [13] = target: T3, Neuronal acetylcholine receptor subunit alpha-7; assay: Displacement of [3H]methyllycaconitine from alpha7 nAChR in tsA201 cells co-expressed with Ric3; type: cell-based
# Target sequence in this assay (P36544 whole entry): as above
# [14] = Displacement of [3H]methyllycaconitine from chimeric alpha7nAChR W55Y mutant/5HT3A receptor in tsA201 cells; type: cell-based, Homo sapiens; method in brief: as §1
# [15] = Displacement of [3H]methyllycaconitine from chimeric alpha-7nAChR S148A mutant /5HT3A receptor in tsA201 cells; type: cell-based, Homo sapiens; method in brief: as §1
# [16] = Displacement of [3H]methyllycaconitine from chimeric alpha-7nAChR Y195F mutant/5HT3A receptor in tsA201 cells; type: cell-based, Homo sapiens; method in brief: as §1
# [17] = Displacement of [3H]methyllycaconitine from chimeric alpha-7nAChR N107A mutant/5HT3A receptor in tsA201 cells; type: cell-based, Homo sapiens; method in brief: as §1
# [18] = Antagonist activity at human alpha7nAChR Y93A mutant co-expressed with human Ric3 in tsA201 cells by FMP assay; type: functional, cell-based
# [19] = Antagonist activity at human alpha-7 nAChR Y195A mutant coexpressed with human Ric3 in tsA201 cells by FMP assay; type: functional, cell-based
# [20] = Displacement of [3H]methyllycaconitine from chimeric alpha-7nAChR W55A mutant /5HT3A receptor in tsA201 cells; type: cell-based, Homo sapiens; method in brief: as §1
# [21] = target: T4, 5-hydroxytryptamine receptor 3A (Homo sapiens, UniProt P46098); assay: Displacement of [3H]GR65630 from human 5HT3A receptor in HEK293 cells; type: cell-based
# T4 sequence (P46098 whole entry): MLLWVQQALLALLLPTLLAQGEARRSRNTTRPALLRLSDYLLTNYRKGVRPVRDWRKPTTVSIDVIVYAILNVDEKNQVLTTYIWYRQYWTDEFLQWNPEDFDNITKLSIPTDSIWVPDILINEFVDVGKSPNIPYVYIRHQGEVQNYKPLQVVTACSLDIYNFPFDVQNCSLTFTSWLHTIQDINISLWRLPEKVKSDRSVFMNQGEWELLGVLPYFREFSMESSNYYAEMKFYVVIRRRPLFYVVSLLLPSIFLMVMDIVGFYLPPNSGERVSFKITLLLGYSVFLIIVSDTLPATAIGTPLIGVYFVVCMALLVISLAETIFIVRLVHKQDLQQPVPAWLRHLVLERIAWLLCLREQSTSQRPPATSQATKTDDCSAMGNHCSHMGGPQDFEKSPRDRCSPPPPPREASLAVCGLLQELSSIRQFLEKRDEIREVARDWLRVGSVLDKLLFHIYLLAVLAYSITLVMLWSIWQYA
# [22] = Displacement of [3H]methyllycaconitine from chimeric alpha-7nAChR D197A mutant/5HT3A receptor in tsA201 cells; type: cell-based, Homo sapiens; method in brief: as §1
# [23] = test system: tsA201; assay: Displacement of [3H]methyllycaconitine from chimeric alpha-7nAChR W55A/Y195A mutant /5HT3A receptor in tsA201 cells; type: cell-based; details: Homo sapiens; method in brief: as §1
# [24] = test system: tsA201; assay: Displacement of [3H]methyllycaconitine from chimeric alpha-7nAChR Y93A mutant/5HT3A receptor in tsA201 cells; type: cell-based; details: Homo sapiens; method in brief: as §1
# [25] = target: Neuronal acetylcholine receptor; alpha4/beta4 (Rattus norvegicus, UniProt P09483+P12392); assay: Displacement of [3H]epibatidine from recombinant rat alpha-4-beta-4 nAChr in HEK293 cell line; type: cell-based
# [26] = test system: tsA201; assay: Displacement of [3H]methyllycaconitine from chimeric alpha-7nAChR W149A mutant/5HT3A receptor in tsA201 cells; type: cell-based; details: Homo sapiens; method in brief: as §1
# [27] = Displacement of [3H]methyllycaconitine from chimeric alpha-7nAChR K145R mutant /5HT3A receptor in tsA201 cells; type: cell-based, Homo sapiens; method in brief: as §1
# [28] = target: T3, Neuronal acetylcholine receptor subunit alpha-7
# Target sequence in this assay (P36544 whole entry): as the sequence (P36544 whole entry) above
# [29] = Displacement of [3H]methyllycaconitine from chimeric alpha7nAChR K145A mutant/5HT3A receptor in tsA201 cells; type: cell-based, Homo sapiens; method in brief: as §1
# [30] = target: T4, 5-hydroxytryptamine receptor 3A; assay: Antagonist activity at human 5HT3A receptor expressed in HEK293 cells by FMP assay; type: functional, cell-based; details: read-out: IC50
# [31] = target: Neuronal acetylcholine receptor; alpha4/beta2 (Rattus norvegicus, UniProt P09483+P12390); assay: Displacement of [3H]epibatidine from rat recombinant alpha-4-beta-2 nAChR in HEK293 cell line; type: cell-based
# [32] = Antagonist activity at human alpha7 nAChR W149Y mutant co-expressed with human Ric3 in tsA201 cells by FMP assay; type: functional, cell-based
# [33] = Displacement of [3H]methyllycaconitine from chimeric alpha-7nAChR S150A mutant/5HT3A receptor in tsA201 cells; type: cell-based, Homo sapiens; method in brief: as §1
# [34] = target: T3, Neuronal acetylcholine receptor subunit alpha-7; assay: Displacement of [3H]methyllycaconitine from chimeric alpha7nAChR/5HT3A in tsA201 cells; type: cell-based
# Target sequence in this assay (P36544 23-502 limits assumed): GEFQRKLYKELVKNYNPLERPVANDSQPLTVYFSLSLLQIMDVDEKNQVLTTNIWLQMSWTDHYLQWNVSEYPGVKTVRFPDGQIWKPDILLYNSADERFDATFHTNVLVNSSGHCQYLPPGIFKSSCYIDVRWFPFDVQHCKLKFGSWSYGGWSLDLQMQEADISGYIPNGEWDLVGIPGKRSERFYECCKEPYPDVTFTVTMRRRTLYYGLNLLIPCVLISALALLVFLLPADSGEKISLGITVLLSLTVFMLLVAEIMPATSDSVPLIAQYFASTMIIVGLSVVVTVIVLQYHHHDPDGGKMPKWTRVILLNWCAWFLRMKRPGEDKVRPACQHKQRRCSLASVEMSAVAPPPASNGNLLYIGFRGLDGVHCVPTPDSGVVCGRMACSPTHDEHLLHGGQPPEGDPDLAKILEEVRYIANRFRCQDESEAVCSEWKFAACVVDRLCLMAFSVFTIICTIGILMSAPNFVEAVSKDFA
# Neuronal acetylcholine receptor; alpha4/beta4, sequence (P09483 whole entry): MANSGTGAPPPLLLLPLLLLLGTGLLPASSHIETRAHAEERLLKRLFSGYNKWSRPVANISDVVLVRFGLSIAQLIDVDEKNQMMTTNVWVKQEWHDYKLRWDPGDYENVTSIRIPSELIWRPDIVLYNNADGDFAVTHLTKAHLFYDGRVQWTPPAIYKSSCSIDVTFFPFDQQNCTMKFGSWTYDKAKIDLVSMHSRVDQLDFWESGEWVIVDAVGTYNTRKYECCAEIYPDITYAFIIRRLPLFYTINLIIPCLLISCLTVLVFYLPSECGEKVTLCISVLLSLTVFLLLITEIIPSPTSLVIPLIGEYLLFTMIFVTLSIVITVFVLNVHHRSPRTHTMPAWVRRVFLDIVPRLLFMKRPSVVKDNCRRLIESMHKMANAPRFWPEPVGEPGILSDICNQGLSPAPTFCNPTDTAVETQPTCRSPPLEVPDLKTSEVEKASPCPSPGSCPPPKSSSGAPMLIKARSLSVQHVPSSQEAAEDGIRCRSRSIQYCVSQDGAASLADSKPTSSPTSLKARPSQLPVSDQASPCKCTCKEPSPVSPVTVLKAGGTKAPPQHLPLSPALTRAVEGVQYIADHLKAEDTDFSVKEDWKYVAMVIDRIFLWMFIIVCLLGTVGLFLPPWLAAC
# Neuronal acetylcholine receptor; alpha4/beta4, sequence (P12392 whole entry): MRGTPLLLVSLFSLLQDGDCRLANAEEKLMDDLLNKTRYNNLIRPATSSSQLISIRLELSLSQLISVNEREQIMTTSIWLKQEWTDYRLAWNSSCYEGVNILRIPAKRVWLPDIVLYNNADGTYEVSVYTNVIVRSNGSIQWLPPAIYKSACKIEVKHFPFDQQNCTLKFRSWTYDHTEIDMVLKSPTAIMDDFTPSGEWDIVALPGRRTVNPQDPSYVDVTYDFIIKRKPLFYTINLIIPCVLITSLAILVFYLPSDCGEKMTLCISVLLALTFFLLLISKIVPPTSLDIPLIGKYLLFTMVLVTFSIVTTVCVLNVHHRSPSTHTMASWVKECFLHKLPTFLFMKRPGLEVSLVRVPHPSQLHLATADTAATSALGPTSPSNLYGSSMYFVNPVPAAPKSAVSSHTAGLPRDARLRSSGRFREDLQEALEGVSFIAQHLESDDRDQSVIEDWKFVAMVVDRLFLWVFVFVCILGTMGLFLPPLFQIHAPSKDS
# Neuronal acetylcholine receptor; alpha4/beta2, sequence (P09483 whole entry): as the sequence (P09483 whole entry) above
# Neuronal acetylcholine receptor; alpha4/beta2, sequence (P12390 whole entry): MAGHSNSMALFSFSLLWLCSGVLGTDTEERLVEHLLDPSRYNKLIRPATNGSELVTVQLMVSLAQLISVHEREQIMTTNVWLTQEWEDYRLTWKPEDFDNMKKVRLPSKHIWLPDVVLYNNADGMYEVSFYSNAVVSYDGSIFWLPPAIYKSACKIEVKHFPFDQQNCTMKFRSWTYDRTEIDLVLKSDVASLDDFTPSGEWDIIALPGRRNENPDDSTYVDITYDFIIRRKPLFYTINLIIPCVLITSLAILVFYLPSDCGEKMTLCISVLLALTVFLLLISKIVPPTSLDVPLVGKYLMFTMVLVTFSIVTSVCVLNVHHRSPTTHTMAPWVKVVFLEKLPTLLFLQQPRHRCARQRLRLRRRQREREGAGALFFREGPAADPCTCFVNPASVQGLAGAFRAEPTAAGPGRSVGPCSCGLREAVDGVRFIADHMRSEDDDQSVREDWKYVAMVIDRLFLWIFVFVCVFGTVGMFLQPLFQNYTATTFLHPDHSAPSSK
# T1 sequence (P04757 whole entry): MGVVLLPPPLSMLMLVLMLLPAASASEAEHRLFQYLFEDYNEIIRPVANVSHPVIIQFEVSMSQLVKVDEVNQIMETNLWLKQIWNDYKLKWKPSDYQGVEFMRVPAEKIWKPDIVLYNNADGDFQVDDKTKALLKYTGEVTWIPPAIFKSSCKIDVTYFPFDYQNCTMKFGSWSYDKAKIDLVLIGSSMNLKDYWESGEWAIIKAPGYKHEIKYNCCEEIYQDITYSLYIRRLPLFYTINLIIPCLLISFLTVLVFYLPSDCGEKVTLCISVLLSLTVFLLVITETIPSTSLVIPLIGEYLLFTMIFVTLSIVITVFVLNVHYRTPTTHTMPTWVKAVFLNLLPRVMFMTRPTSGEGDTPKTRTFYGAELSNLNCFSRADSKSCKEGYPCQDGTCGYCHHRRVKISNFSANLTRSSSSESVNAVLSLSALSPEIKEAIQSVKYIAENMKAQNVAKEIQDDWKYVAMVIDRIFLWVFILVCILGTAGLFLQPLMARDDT
# T1 sequence (P12392 whole entry): as the sequence (P12392 whole entry) above
smiles,measurement,setting,value
C1=CC([N+]23CC[C@@H]4[C@@H]5[C@@H]6[C@@H](OCC=C(C2)[C@@H]6C[C@@H]43)N2c3ccccc3[C@@]34CC[N+]6(C7C=CCCC7)CC7=CCO[C@H]([C@@H]([C@H]23)[C@H]7C[C@@H]46)N5c2ccccc2)CCC1.[Br-].[Br-] (stereo partly drawn),Ki,[1],1300 nM
same,pKi,[1],5.89
same,Ki,[2],1100 nM
same,pKi,[2],5.96
same,IC50,[3]; read-out: IC50,5300 nM
same,IC50,[3]; read-out: pIC50 (converted),5130 nM
same,Ki,[4],30000 nM
same,IC50,[5],> 100000 nM
same,pIC50,[5]; hek293,< 4
same,Ki,[6],4900 nM
same,pKi,[6],5.31
same,Activity,[7],inactive
same,Activity,[8],inactive
same,Ki,[9]; read-out: Ki,720 nM
same,Ki,[9]; read-out: pKi (converted),794 nM
same,IC50,[10],30000 nM
same,IC50,[11]; read-out: IC50,3000 nM
same,IC50,[11]; read-out: pIC50 (converted),3020 nM
same,IC50,[12]; read-out: IC50,> 100000 nM
same,IC50,[12]; read-out: pIC50 (converted),> 100000 nM
same,Ki,[13]; read-out: Ki,590 nM
same,Ki,[13]; read-out: pKi (converted),631 nM
same,Ki,[14],560 nM
same,pKi,[14],6.25
same,Ki,[15],400 nM
same,pKi,[15],6.4
same,Ki,[16],1300 nM
same,pKi,[16],5.89
same,Ki,[17],724 nM
same,pKi,[17],6.14
same,IC50,[18]; read-out: IC50,3700 nM
same,IC50,[18]; read-out: pIC50 (converted),3720 nM
same,IC50,[19]; read-out: IC50,3300 nM
same,IC50,[19]; read-out: pIC50 (converted),3310 nM
same,Ki,[20],1200 nM
same,pKi,[20],5.93
same,Ki,[21],2700 nM
same,Ki,[22],1500 nM
same,pKi,[22],5.83
same,Activity,[23],inactive
same,Activity,[24],inactive
same,Ki,[25],> 100000 nM
same,pKi,[25]; hek293,< 4
same,Activity,[26],inactive
same,Ki,[27],660 nM
same,pKi,[27],6.18
same,IC50,[28],3000 nM and 2950 nM
same,Ki,[29],320 nM
same,pKi,[29],6.5
same,IC50,[30],4400 nM
same,pKi,[31]; hek293,< 4
same,Ki,[31]; read-out: Ki,> 100000 nM
same,IC50,[32]; read-out: IC50,2900 nM
same,IC50,[32]; read-out: pIC50 (converted),2880 nM
same,Ki,[33],550 nM
same,pKi,[33],6.26
same,Ki,[34],840 nM
same,pKi,[34],6.07
